{"data": "Assay results of several laboratories", "organism": "Mycobacterium tuberculosis", "read-out": "microbial growth", "note": "Compare with care: the assays were run in different laboratories. pIC50: −log10 of the molar value."}
{"Compound": "O=C(Cc1ccccc1)Nc1cc(-c2ccccn2)nc2nncn12", "strain": "H37RV", "endpoint": "IC90", "value": "2 µM"}
{"Compound": "O=C(c1cc2ccc(-c3ccccc3)nc2s1)N1CCCC1", "strain": "H37RV", "time": "5 days", "endpoint": "IC90", "value": "> 100 µM"}
{"Compound": "NCC[C@H](O)C(=O)N[C@@H]1C[C@H](N)[C@@H](O[C@H]2O[C@H](CN)[C@@H](O)[C@H](O)[C@H]2O)[C@H](O)[C@H]1O[C@H]1O[C@H](CO)[C@@H](O)[C@H](N)[C@H]1O", "endpoint": "MIC50", "value": "0.25 µg/mL"}
{"Compound": "O=c1c2cc(Cl)ccc2[nH]c(=S)n1Cc1cncc(-c2nnn[nH]2)c1", "strain": "H37RV", "endpoint": "MIC90", "value": "> 100 µM"}
{"Compound": "CC[C@@H](CO)NCCN[C@@H](CC)CO", "method": "resazurin", "strain": "H37RV", "time": "21 days", "endpoint": "MIC", "value": "0.25 µg/mL"}
{"Compound": "Cc1ccc(CCNc2cc(-c3ccc(Cl)s3)nc3nncn23)cc1", "strain": "H37RV", "endpoint": "MIC", "value": "4.8 µM"}
{"Compound": "CCCCCCC#Cc1cncc(-c2nnc(SC[C@H]3O[C@@H](n4ccc(=O)[nH]c4=O)[C@H](O)[C@@H]3O)n2CCO)c1", "method": "resazurin", "strain": "ERDMAN", "endpoint": "pIC50", "value": 3.71}
{"Compound": "COc1ccc(-c2cc(C(F)(F)F)c3c(N)c(C(=O)N4CC5(CCOC5)C4)sc3n2)cc1", "strain": "H37RV", "endpoint": "pIC50", "value": 4.62}
{"Compound": "CCc1cc(=O)c2c(OCC(O)CNC(C)C)c3ccoc3c(OC)c2o1 (centres unmarked)", "method": "resazurin", "time": "21 days", "endpoint": "MIC", "value": "16 µg/mL"}
{"Compound": "NC(=O)c1cc(Br)ccc1OCCc1cccc(F)c1", "endpoint": "pIC50", "value": 5.70}
{"Compound": "Cc1ccc(-c2cc(NCCc3ccc(C(F)(F)F)cc3)n3cnnc3n2)o1", "strain": "H37RV", "endpoint": "MIC", "value": "0.37 µM"}
{"Compound": "CO[C@H]1/C=C/O[C@@]2(C)Oc3c(C)c(O)c4c(O)c(c(/C=N/N5CCN(C)CC5)c(O)c4c3C2=O)NC(=O)/C(C)=C\\C=C\\[C@H](C)[C@H](O)[C@@H](C)[C@@H](O)[C@@H](C)[C@H](OC(C)=O)[C@@H]1C", "strain": "H37RV", "endpoint": "MIC50", "value": "0.06 µg/mL"}
{"Compound": "Nc1c(C(=O)NCc2ccc(F)cc2)sc2ncccc12", "strain": "H37RV", "endpoint": "pIC50", "value": "< 4.00"}
{"Compound": "CCCCCCC#Cc1cncc(-c2nnc(SCc3cc(C(F)(F)F)cc(C(F)(F)F)c3)n2CCCN)c1", "method": "resazurin", "strain": "ERDMAN", "endpoint": "pIC50", "value": 5.51}
{"Compound": "Nc1c(C(=O)NCc2ccccc2)sc2nc(-c3ccccc3)ccc12", "strain": "H37RV", "endpoint": "pIC50", "value": 4.38}
{"Compound": "CCc1cc(=O)c2c(OCC(O)CN3CCCCC3)c3ccoc3c(OC)c2o1 (centres unmarked)", "method": "resazurin", "strain": "H37RV", "time": "21 days", "endpoint": "MIC", "value": "64 µg/mL"}
{"Compound": "COc1c(N2C[C@@H]3CCCN[C@@H]3C2)c(F)cc2c(=O)c(C(=O)O)cn(C3CC3)c12", "strain": "H37RV", "endpoint": "MIC", "value": "0.125 µg/mL"}
{"Compound": "O=c1c2cc(Cl)c(CO)cc2[nH]c(=S)n1Cc1cncc(-c2nnn[nH]2)c1", "strain": "H37RV", "endpoint": "MIC90", "value": "59.2 µM"}
{"Compound": "COc1ccc(-c2cc(C(F)(F)F)c3c(N)c(C(=O)NC(C)C4CCCCC4)sc3n2)cc1 (centres unmarked)", "strain": "H37RV", "endpoint": "pIC50", "value": 6.03}
{"Compound": "Cc1ccc(-c2cc(NCCc3ccc(OC(F)(F)F)cc3)n3cnnc3n2)o1", "strain": "H37RV", "endpoint": "MIC", "value": "0.46 µM"}
{"Compound": "CCCCCCC#Cc1cncc(-c2nnc(SCc3ccc([N+](=O)[O-])cc3)n2CCCN)c1", "method": "resazurin", "strain": "ERDMAN", "endpoint": "pIC50", "value": 4.70}
{"Compound": "COc1ccc(-c2cc(C(F)(F)F)c3c(N)c(C(=O)NCCSC)sc3n2)cc1", "strain": "H37RV", "endpoint": "pIC50", "value": 4.38}
{"Compound": "O=c1c2cc(Cl)cnc2[nH]c(=S)n1Cc1cccnc1", "strain": "H37RV", "endpoint": "MIC90", "value": "> 100 µM"}
{"Compound": "CO[C@H]1/C=C/O[C@@]2(C)Oc3c(C)c(O)c4c(O)c(c(/C=N/N5CCN(C)CC5)c(O)c4c3C2=O)NC(=O)/C(C)=C\\C=C\\[C@H](C)[C@H](O)[C@@H](C)[C@@H](O)[C@@H](C)[C@H](OC(C)=O)[C@@H]1C", "strain": "H37RA", "endpoint": "MIC90", "value": "0.01 µM"}
{"Compound": "c1ccc(-c2cc(Nc3ccc(N4CCOCC4)cc3)n3cnnc3n2)nc1", "strain": "H37RV", "endpoint": "MIC", "value": "> 100 µM"}
{"Compound": "COc1ccc(-c2cc(C(F)(F)F)c3c(N)c(C(=O)N4CCCC4)sc3n2)cc1", "strain": "H37RV", "endpoint": "pIC50", "value": "< 4.30"}
{"Compound": "CCCCCCC#Cc1cncc(-c2nnc(SC[C@H]3O[C@@H](n4ccc(=O)[nH]c4=O)[C@H](O)[C@@H]3O)n2C)c1", "method": "resazurin", "strain": "ERDMAN", "endpoint": "pIC50", "value": 4.01}
{"Compound": "CC(c1cccnc1)n1c(=S)[nH]c2ccc(Cl)cc2c1=O (centres unmarked)", "strain": "H37RV", "endpoint": "MIC90", "value": "66.2 µM"}
{"Compound": "COc1ccc(-c2cc(C(F)(F)F)c3c(N)c(C(=O)Nc4ccc(C)cc4C)sc3n2)cc1", "strain": "H37RV", "endpoint": "pIC50", "value": "< 4.00"}
{"Compound": "Cc1ccc(Cn2c(=S)[nH]c3ccc(Cl)cc3c2=O)cn1", "strain": "H37RV", "endpoint": "MIC90", "value": "> 25 µM"}
{"Compound": "CCCCCCC#Cc1cncc(-c2nnc(SCc3cc(=O)[nH]c4ccccc34)n2C)c1", "method": "resazurin", "strain": "ERDMAN", "endpoint": "pIC50", "value": "< 3.70"}
{"Compound": "c1ccc(-c2cc(NCCC34CC5CC(CC(C5)C3)C4)n3ncnc3n2)nc1", "strain": "H37RV", "endpoint": "MIC", "value": "12 µM"}
{"Compound": "O=c1c2ccncc2[nH]c(=S)n1Cc1cccnc1", "strain": "H37RV", "endpoint": "MIC90", "value": "> 100 µM"}
{"Compound": "FC(F)(F)c1ccc(CCNc2cc(-c3cccs3)nc3nncn23)cc1", "strain": "H37RV", "endpoint": "IC90", "value": "0.31 µM"}
{"Compound": "CC(C)c1ccc(Cn2c(=S)[nH]c3ccc(Cl)cc3c2=O)cn1", "strain": "H37RV", "endpoint": "MIC90", "value": "> 100 µM"}
{"Compound": "Clc1ccc(CCNc2cc(-c3ccccn3)nc3nnc(C4CC4)n23)cc1", "strain": "H37RV", "endpoint": "MIC", "value": "36 µM"}
{"Compound": "NC(=S)c1cncc(Cn2c(=S)[nH]c3cc(CO)c(Cl)cc3c2=O)c1", "strain": "H37RV", "endpoint": "MIC90", "value": "4.61 µM"}
{"Compound": "NNC(=O)c1ccncc1", "strain": "H37RV", "endpoint": "MIC90", "value": "0.81 µg/mL"}
